For test [1], the species on record is Mus musculus. The experiment in a line: Inhibition of spontaneous activity (SA) in mice. The class given is functional. In a few lines: (§1)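 Measured in the same mice as tail-flick; iv tail-vein dosing in ethanol:emulphor:saline 1:1:18, 0.1 mL/10 g. Immediately after tail-flick (about 4 min post-injection) mice placed in individual photocell cages; beam interruptions over 16 beams counted for 10 min.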

The species named for test [2] is Mus musculus. As to the kind of experiment: Antinociception as measured from the tail - flick response (TF), in mice. Type of test: functional.
The target of test [3] is T1, Cannabinoid receptor 1 (Mus musculus, UniProt P47746). The experiment in a line: Binding affinity for Cannabinoid receptor 1 in presence of phenylmethylsulfonyl fluoride (PMSF). The method in brief: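 Radioligand binding to P2 membranes (150 µg protein) in 50 mM Tris-HCl, 1 mM EDTA, 3 mM MgCl2, 5 mg/mL BSA, with amidase inhibitor PMSF 50 µM; final ethanol ≤0.4%. 1 h at 30 °C; nonspecific binding with 1 µM CP-55,940; terminated with ice-cold buffer and rapid filtration through PEI-treated filters.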
T1 sequence (P47746 whole entry): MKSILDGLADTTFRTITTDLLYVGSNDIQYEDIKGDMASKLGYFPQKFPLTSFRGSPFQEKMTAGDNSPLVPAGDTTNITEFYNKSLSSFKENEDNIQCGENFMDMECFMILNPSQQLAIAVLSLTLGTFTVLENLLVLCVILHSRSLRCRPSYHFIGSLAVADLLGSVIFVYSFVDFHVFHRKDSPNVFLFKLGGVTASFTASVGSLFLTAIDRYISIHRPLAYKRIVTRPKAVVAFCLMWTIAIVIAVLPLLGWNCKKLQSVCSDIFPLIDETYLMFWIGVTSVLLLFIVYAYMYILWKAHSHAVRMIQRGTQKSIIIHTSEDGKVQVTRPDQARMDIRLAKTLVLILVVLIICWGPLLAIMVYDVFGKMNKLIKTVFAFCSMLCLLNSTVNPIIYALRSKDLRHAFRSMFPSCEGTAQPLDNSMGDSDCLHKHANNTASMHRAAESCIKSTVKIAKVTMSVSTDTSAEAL

Test [4] is filed under the species Mus musculus. The experiment in a line: Ring immobility (RI) in mice. The class given is functional. In a few lines: (§2)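 Same mice as temperature test; immediately after temperature reading, mice placed on 5.5 cm ring 16 cm high and motionless time over 5 min recorded; % immobility = time/300 s × 100. iv tail-vein dosing in ethanol:emulphor:saline 1:1:18.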
Test [5] is filed under the species Mus musculus. As to the kind of experiment: Hypothermia as measured from changes in rectal (RT) in mice. The class given is functional. In a few lines:
(§3)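 Separate group of mice; rectal temperature by thermistor probe inserted 25 mm before and 4 min after iv tail-vein injection (ethanol:emulphor:saline 1:1:18, 0.1 mL/10 g).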

For test [6], the target named is T1, Cannabinoid receptor 1. As to the kind of experiment: Binding affinity for Cannabinoid receptor 1 in absence of phenylmethylsulfonyl fluoride (PMSF). In a few lines:
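Radioligand binding to P2 membranes (150 µg protein) in 50 mM Tris-HCl, 1 mM EDTA, 3 mM MgCl2, 5 mg/mL BSA; ethanolic stocks diluted, final ethanol ≤0.4%; no PMSF. 1 h at 30 °C; nonspecific binding with 1 µM CP-55,940; stopped with ice-cold buffer and rapid filtration through PEI-treated filters.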

The species entered for test [7] is Mus musculus. As to the kind of experiment: Hypothermia as measured from changes in rectal (RT) in mice; Inactive. Type of test: functional, organism-based. In a few lines: as §3
For test [8], the species on record is Mus musculus. As to the kind of experiment: Antinociception as measured from the tail - flick response (TF), in mice; Inactive. Type of test: functional, organism-based.
The species entered for test [9] is Mus musculus. As to the kind of experiment: Inhibition of spontaneous activity (SA) in mice; Inactive. The class given is functional, organism-based. The method in brief:
as §1

For test [10], the species on record is Mus musculus. As to the kind of experiment: Ring immobility (RI) in mice; Inactive. The class given is functional, organism-based. The method in brief: as §2

The results in this text go back to ChEMBL document CHEMBL1130218, “Potent anandamide analogs: the effect of changing the length and branching of the end pentyl chain” (J Med Chem, 1997).

As usually defined, the ED50 is the dose that gives a 50% effect, or the effect in half of the subjects. For orientation: Ki means the dissociation constant of the complex between target and ligand, obtained from inhibition or displacement.

Calls of active or inactive are those of the source. No cut-off for these calls is given here.

On to `CCCCCCC(C)(C)/C=C\C/C=C\C/C=C\C/C=C\CCC(C)C(=O)NCCF` (centres undefined), for which the ED50 in the test listed under Mus musculus [1] stood at 3.48 mg/kg; in the test filed under Mus musculus [2] it was 0.86 mg/kg; in the test filed under Mus musculus [4], 3.11 mg/kg; in the test listed under Mus musculus [5], 3.6 mg/kg. Also, on Cannabinoid receptor 1 [3], the Ki is 1 nM.
As for `CCCCCC/C=C\C/C=C\C/C=C\C/C=C\CCCC(=O)NCCO`, the Ki came out at 3060 nM on Cannabinoid receptor 1 [6] and 24 nM on Cannabinoid receptor 1 [3]. Besides, the ED50 result in the test listed under Mus musculus [7], in the test filed under Mus musculus [8], in the test listed under Mus musculus [9] and in the test filed under Mus musculus [10] was “inactive” each time.
On to `CCCCCC(C)C/C=C\C/C=C\C/C=C\C/C=C\CCC(C)C(=O)NCCF` (centres undefined), for which the ED50 in the test listed under Mus musculus [1] was 2.09 mg/kg; in the test listed under Mus musculus [2], 4.08 mg/kg; in the test filed under Mus musculus [4], 2.67 mg/kg; in the test filed under Mus musculus [5] it was 0.24 mg/kg. For the same molecule, the Ki on Cannabinoid receptor 1 [3] is 3.3 nM.
The molecule `CCCCC(C)(C)C/C=C\C/C=C\C/C=C\C/C=C\CCCC(=O)NCCO` yielded an ED50 in the test filed under Mus musculus [1] of 44.1 mg/kg. Moreover, the Ki worked out at 382 nM on Cannabinoid receptor 1 [6] and 48 nM at Cannabinoid receptor 1 [3]. In addition, the ED50 result in the test filed under Mus musculus [7], in the test listed under Mus musculus [8] and in the test listed under Mus musculus [10] was “inactive” throughout.
Turning to `CCCCCCCC/C=C\C/C=C\C/C=C\C/C=C\CCC(C)C(=O)NCCF` (centres undefined), the ED50 in the test filed under Mus musculus [1] worked out at 3.52 mg/kg; in the test filed under Mus musculus [2] it was 15.3 mg/kg; in the test filed under Mus musculus [4], 6.37 mg/kg. Further, the Ki on Cannabinoid receptor 1 [3] is 8.2 nM. Besides, the ED50 result in the test filed under Mus musculus [7] is “inactive”.
Regarding `CCCCCCCC/C=C\C/C=C\C/C=C\C/C=C\CCCC(=O)NCCO`, the Ki at Cannabinoid receptor 1 [6] amounted to 156 nM; at Cannabinoid receptor 1 [3] it was 18 nM. The ED50 result in the test filed under Mus musculus [8] and in the test listed under Mus musculus [9] was “inactive” in each case.
As to `CCCCCCC(C)/C=C\C/C=C\C/C=C\C/C=C\CCC(C)C(=O)NCCF` (centres undefined), the ED50 was 1.15 mg/kg in the test filed under Mus musculus [1], 1.3 mg/kg in the test filed under Mus musculus [2], 2.22 mg/kg in the test filed under Mus musculus [4] and 0.08 mg/kg in the test listed under Mus musculus [5]. Moreover, on Cannabinoid receptor 1 [3], the Ki is 4.8 nM.
With `CCCCCC(C)(C)C/C=C\C/C=C\C/C=C\C/C=C\CCCC(=O)NCCO`, the ED50 worked out at 3.36 mg/kg in the test listed under Mus musculus [1], 57.3 mg/kg in the test filed under Mus musculus [2], 5.05 mg/kg in the test filed under Mus musculus [4] and 9.38 mg/kg in the test listed under Mus musculus [5]. For the same molecule, the Ki on Cannabinoid receptor 1 [6] worked out at 39 nM; on Cannabinoid receptor 1 [3], 19 nM.
For `CCCCCC(C)(C)C/C=C\C/C=C\C/C=C\C/C=C\CCC(C)C(=O)NCCF` (centres undefined), the ED50 amounted to 3.14 mg/kg in the test filed under Mus musculus [1], 4.12 mg/kg in the test filed under Mus musculus [2], 11.4 mg/kg in the test listed under Mus musculus [4] and 76.2 mg/kg in the test listed under Mus musculus [5]. The Ki on Cannabinoid receptor 1 [3] is 7.7 nM.
As for `CCCCCCCC(C)(C)/C=C\C/C=C\C/C=C\C/C=C\CCC(C)C(=O)NCCF` (centres undefined), the ED50 is 20.3 mg/kg in the test listed under Mus musculus [1], 12.8 mg/kg in the test listed under Mus musculus [2] and 33.3 mg/kg in the test filed under Mus musculus [4]. For the same molecule, at Cannabinoid receptor 1 [3], the Ki turned out to be 14 nM. Also, in the test filed under Mus musculus [7], the ED50 entry was “inactive”.
Molecule `CCCCCCC/C=C\C/C=C\C/C=C\C/C=C\CCCC(=O)NCCO` returned an ED50 in the test filed under Mus musculus [1] of 20.4 mg/kg. Besides, the Ki is 1780 nM at Cannabinoid receptor 1 [6] and 55 nM at Cannabinoid receptor 1 [3]. In addition, the ED50 result in the test listed under Mus musculus [7], in the test listed under Mus musculus [8] and in the test filed under Mus musculus [10] was “inactive” throughout.
On to `CCCCCC(C)C/C=C\C/C=C\C/C=C\C/C=C\CCCC(=O)NCCO` (centres undefined), for which the ED50 in the test listed under Mus musculus [1] worked out at 6.22 mg/kg; in the test filed under Mus musculus [2], 5.48 mg/kg; in the test listed under Mus musculus [4], 5.29 mg/kg; in the test filed under Mus musculus [5], 12.2 mg/kg. In addition, the Ki on Cannabinoid receptor 1 [6] was found to be 51 nM; at Cannabinoid receptor 1 [3], 11 nM.
As to `CCCCC/C=C\C/C=C\C/C=C\C/C=C\CCC(C)C(=O)NCCF` (centres undefined), the ED50 in the test listed under Mus musculus [1] stood at 4.78 mg/kg; in the test filed under Mus musculus [2] it was 6.99 mg/kg; in the test filed under Mus musculus [4], 1.6 mg/kg; in the test filed under Mus musculus [5], 2.73 mg/kg. The Ki at Cannabinoid receptor 1 [6] was found to be 15 nM; on Cannabinoid receptor 1 [3], 5.7 nM.
`CCCCCCC(C)(C)/C=C\C/C=C\C/C=C\C/C=C\CCCC(=O)NCCO`: the ED50 worked out at 2.17 mg/kg in the test filed under Mus musculus [1], 2.16 mg/kg in the test filed under Mus musculus [2], 1.17 mg/kg in the test filed under Mus musculus [4] and 7.49 mg/kg in the test listed under Mus musculus [5]. In addition, the Ki on Cannabinoid receptor 1 [3] is 7 nM.
Regarding `CCCCCc1cc(O)c2c(c1)OC(C)(C)C1CCC(C)=C[C@@H]21` (single isomer, unassigned) [DRONABINOL], the ED50 in the test listed under Mus musculus [1] was determined as 1 mg/kg; in the test listed under Mus musculus [2], 1.4 mg/kg; in the test listed under Mus musculus [4], 1.5 mg/kg; in the test listed under Mus musculus [5], 1.4 mg/kg.
Regarding `CCCCCCCCC/C=C\C/C=C\C/C=C\C/C=C\CCCC(=O)NCCO`, the results for the ED50 in the test listed under Mus musculus [1], in the test listed under Mus musculus [2] and in the test listed under Mus musculus [4] were 7.35 mg/kg, 14.4 mg/kg and 5.13 mg/kg, respectively. Also, the Ki was 79 nM on Cannabinoid receptor 1 [6] and 25 nM at Cannabinoid receptor 1 [3]. In addition, the ED50 entry in the test listed under Mus musculus [7] is “inactive”.
`CCCCC/C=C\C/C=C\C/C=C\C/C=C\CCCC(=O)NCCO` [ANANDAMIDE]: the ED50 in the test listed under Mus musculus [1] is 17.9 mg/kg; in the test listed under Mus musculus [2], 6.2 mg/kg; in the test listed under Mus musculus [4], 19.1 mg/kg; in the test filed under Mus musculus [5], 26.5 mg/kg.
